Experimental data from different studies.
Protocols differ between the studies behind these lines.
Target: Serine/threonine-protein kinase D3 (PRKD3, Homo sapiens, UniProt O94806)
Residues used in one study (O94806 1-890): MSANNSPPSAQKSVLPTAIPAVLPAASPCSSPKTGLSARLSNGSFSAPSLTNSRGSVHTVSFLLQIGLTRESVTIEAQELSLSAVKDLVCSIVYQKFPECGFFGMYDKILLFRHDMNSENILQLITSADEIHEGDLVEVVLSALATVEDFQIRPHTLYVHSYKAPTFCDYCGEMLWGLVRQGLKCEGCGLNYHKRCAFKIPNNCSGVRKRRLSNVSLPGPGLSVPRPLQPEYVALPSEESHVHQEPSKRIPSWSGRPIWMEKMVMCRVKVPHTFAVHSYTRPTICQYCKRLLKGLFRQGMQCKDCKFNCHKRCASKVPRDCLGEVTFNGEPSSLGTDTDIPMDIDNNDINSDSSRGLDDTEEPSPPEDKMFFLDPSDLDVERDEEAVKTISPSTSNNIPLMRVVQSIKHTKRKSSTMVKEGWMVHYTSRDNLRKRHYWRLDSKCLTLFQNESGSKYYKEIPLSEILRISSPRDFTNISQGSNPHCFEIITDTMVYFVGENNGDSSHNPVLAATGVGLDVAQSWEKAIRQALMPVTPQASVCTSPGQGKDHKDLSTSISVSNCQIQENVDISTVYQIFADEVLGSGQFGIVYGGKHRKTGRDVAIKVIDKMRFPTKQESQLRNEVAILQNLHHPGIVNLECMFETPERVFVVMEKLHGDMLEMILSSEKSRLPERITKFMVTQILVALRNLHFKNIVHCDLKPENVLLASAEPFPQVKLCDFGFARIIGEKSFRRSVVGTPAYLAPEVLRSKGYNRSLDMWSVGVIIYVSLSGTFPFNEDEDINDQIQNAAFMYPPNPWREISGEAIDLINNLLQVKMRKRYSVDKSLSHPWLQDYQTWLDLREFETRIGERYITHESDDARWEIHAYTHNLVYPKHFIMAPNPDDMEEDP

COCCOc1nc(-c2ccc(Cl)nc2)nc2c1CN(C(=O)c1ncn3ccccc13)CC2  remaining binding (cell-free assay, competition with immobilised ligand; 0.1 µM): 94%
COc1cc2ncnc(Nc3ccc(F)c(Cl)c3)c2cc1OCCCN1CCOCC1  remaining signal (cell-free assay; 0.5 µM): 76.3%
Cc1nc(N2CC[C@@H](O)C2)ncc1-c1cc(C(F)(F)F)cc2[nH]ncc12  remaining binding (binding, competition with immobilised ligand; 1 µM): 100%
CCN1CCN(Cc2ccc(NC(=O)c3ccc(C)c(Oc4ccnc5[nH]ccc45)c3)cc2C(F)(F)F)CC1  inhibition (target engagement in cells, inhibitor, chemoproteomics; Huh-7; 1 µM): -12.7%
CNc1cccc2cc(C(=O)Nc3ccc(C(=O)O)cc3)c(=O)[nH]c12  inhibition (enzyme activity, inhibitor; 10 µM): -1%
CCCCNc1ncc2c(-c3ccc(F)cc3)nn(C[C@H]3CC[C@H](N)CC3)c2n1  inhibition (target engagement in cells, inhibitor, chemoproteomics; 20 mM): 48.7%
CN1CCC2(CC1)NC(=O)c1c(c3ccc(Cl)c(Cl)c3n1C)C2C#N (racemic)  ΔTm (thermal stability, DSF; 10 µM): 2 °C
N#CCCc1ccc2c(c1)-c1[nH]c3ccc([N+](=O)[O-])cc3c1CC(=O)N2  remaining signal (cell-free assay; 0.5 µM): 84%
O=C(Nc1cnn(-c2csc(C(=O)NC3COC3)c2)c1)Nc1c(F)cccc1Cl  remaining activity (enzyme activity, inhibitor; 5 µM): 105%
Cn1c2c(Cl)c(Cl)ccc2c2cc[nH]c(=O)c21  ΔTm (thermal stability, DSF; 10 µM): 2.2 °C
CN1CC(Oc2cnc(C#N)cc2-c2ccn3nc(NC(=O)C4CC4)cc3c2)C1  inhibition (enzyme activity, inhibitor; 1 µM): -13%
O=C1NC(=O)c2cc(Nc3ccc(F)cc3)c(Nc3ccc(F)cc3)cc21  remaining signal (cell-free assay; 0.5 µM): 96.7%
c1ccc(CNc2nc(N3CCOc4ccccc43)nc3c2CCCC3)cc1  inhibition (target engagement in cells, inhibitor, chemoproteomics; 20 mM): 2.8%
O=C(Nc1ccc(Oc2ccc(F)cc2)cc1)N1CCc2ncccc2[C@H]1c1ccc(F)cc1  remaining binding (cell-free assay, competition with immobilised ligand; 1 µM): 98%
CC1(C)NC(=O)c2[nH]c3c(Cl)c(Cl)ccc3c2C1C#N (centres unmarked)  ΔTm (thermal stability, DSF; 10 µM): 0.8 °C
CNC(=O)Nc1ccc2c(c1)CC[C@@]21OC(=O)N(CC(=O)N(Cc2ccc(F)cc2)[C@@H](C)C(F)(F)F)C1=O  remaining binding (cell-free assay, competition with immobilised ligand; 1 µM): 100%
CC(C)(O)[C@H]1CC[C@H](Nc2ccc3ncc(-c4cccc(C(F)(F)F)c4)n3n2)CC1  remaining activity (enzyme activity, inhibitor; 1 µM): 91.2%
CN(C)CC#Cc1ccc(OCCCc2sc(N3CCc4cccc(C(=O)Nc5nc6ccccc6s5)c4C3)nc2C(=O)O)c(F)c1  remaining binding (cell-free assay, competition with immobilised ligand; 1 µM): 93%
COc1cc2ncnc(Nc3ccc(Oc4ccccc4)cc3C)c2cc1OC  inhibition (enzyme activity, inhibitor; 1 µM): 10%
Cc1nc(Cc2cccc(C(F)(F)F)c2)sc1-c1ccc(C(N)=O)nc1  remaining binding (cell-free assay, competition with immobilised ligand; 1 µM): 97%
CC(C)(C)c1nc2c(s1)c1nc(N)ncc1c1ccc(NS(=O)(=O)c3c(F)cccc3F)c(F)c12  remaining activity (enzyme activity, inhibitor, radiometric; 1 µM): 98%
O=C(NC[C@@H]1[C@H]2CN(C(=O)OCc3cc(C(F)(F)F)cc(C(F)(F)F)c3)C[C@@H]12)c1ccc2[nH]nnc2c1  remaining binding (cell-free assay, competition with immobilised ligand; 1 µM): 83%
Cn1c2c(c3ccc(Cl)c(Cl)c31)C(C#N)C(C)(C)NC2=O (centres unmarked)  ΔTm (thermal stability, DSF; 10 µM): 1.9 °C
